Activity calls are given as the source filed them. The rule behind the calls is not given here.
What was measured:
PC-3 [1] = assay: Effect on in Maspin expression in human PC3 cells deficient in wild type androgen receptor at 2.5 uM by luciferase reporter gene assay; type: functional, cell-based
Outline: (§1)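 PC-3 cells were transfected with maspin-luc, with or without cotransfected AR. Cells were exposed to DMSO vehicle or compound at 2.5 and 5 μM. Luciferase activity was measured in triplicate.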

[2] = biological target: T1, Androgen receptor (Homo sapiens) (UniProt P10275); assay: Antagonist activity at androgen receptor in human PC3 cells assessed as increase in Maspin promoter activity at 5 uM by luciferase reporter gene assay; type: functional, cell-based; conditions: PC-3; outline: as §1
T1 sequence (whole entry): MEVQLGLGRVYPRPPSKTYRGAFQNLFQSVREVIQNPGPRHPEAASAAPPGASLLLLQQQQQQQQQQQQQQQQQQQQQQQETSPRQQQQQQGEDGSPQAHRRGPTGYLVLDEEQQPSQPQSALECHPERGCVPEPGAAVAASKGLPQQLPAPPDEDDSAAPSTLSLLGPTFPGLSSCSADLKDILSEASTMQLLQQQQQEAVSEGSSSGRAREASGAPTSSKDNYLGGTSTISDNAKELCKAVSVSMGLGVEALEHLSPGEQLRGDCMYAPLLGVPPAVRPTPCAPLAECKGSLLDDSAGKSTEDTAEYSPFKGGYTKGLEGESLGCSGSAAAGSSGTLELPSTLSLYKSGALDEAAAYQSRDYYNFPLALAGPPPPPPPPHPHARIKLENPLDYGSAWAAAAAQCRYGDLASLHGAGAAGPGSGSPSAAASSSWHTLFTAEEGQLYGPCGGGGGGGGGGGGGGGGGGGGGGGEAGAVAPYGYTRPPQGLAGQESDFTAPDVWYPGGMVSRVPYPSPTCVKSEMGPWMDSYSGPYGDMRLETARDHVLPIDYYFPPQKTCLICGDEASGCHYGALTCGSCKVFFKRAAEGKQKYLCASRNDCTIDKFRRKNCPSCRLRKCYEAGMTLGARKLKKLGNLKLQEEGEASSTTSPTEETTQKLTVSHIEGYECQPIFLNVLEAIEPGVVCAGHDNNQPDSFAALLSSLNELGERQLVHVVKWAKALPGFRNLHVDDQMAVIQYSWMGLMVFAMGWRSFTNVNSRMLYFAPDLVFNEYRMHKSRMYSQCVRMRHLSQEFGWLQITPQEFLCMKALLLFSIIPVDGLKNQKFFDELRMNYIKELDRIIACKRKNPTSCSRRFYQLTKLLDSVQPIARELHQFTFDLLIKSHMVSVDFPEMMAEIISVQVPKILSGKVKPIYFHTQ

PC-3 [3] = assay: Antagonist activity at androgen receptor ARv7 mutant lacking ligand binding domain expressed in human PC3 cells assessed as reduction in DHT-induced receptor transactivation at 1 uM by luciferase reporter gene assay; type: cell-based
Outline: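 AR-v7 (lacks LBD), MMTV-Luc and pRL-TK (Renilla) plasmids transiently transfected into PC-3 cells; cells treated with DMSO vehicle, 0.1 nM DHT, or test compound at 1 μM; transactivation read as luciferase activity (relative luciferase units).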

PC-3 [4] = assay: Antagonist activity at androgen receptor T887A mutant expressed in human PC3 cells assessed as reduction in DHT-induced receptor transactivation at 0.1 to 1 uM by luciferase reporter gene assay; type: functional, cell-based
Outline: (§2)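 Full-length wild-type or mutant AR plasmid transiently transfected into PC-3 cells with MMTV-luc and Renilla luciferase reporters. Cells treated with DMSO vehicle or compound at 0.1 and 1 μM, alone or with 0.1 nM DHT. Luciferase read as relative luciferase units. Run in triplicate.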

[5] = biological target: T1, Androgen receptor (Homo sapiens); assay: Antagonist activity at androgen receptor expressed in human PC3 cells assessed as reduction in DHT-induced receptor transactivation at 0.1 to 1 uM by luciferase reporter gene assay; type: functional, cell-based; conditions: PC-3; outline: as §2
[6] = biological target: T1, Androgen receptor (Homo sapiens); assay: Antagonist activity at androgen receptor in human LNCaP cells assessed as reduction in DHT-induced PSA expression by luciferase reporter gene assay; type: functional, cell-based
Outline: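 LNCaP cells carrying a PSA-luc reporter were treated with compound at 1 and 2.5 μM in the presence of 1 nM DHT. Fold suppression was calculated relative to 1 nM DHT alone. Run in triplicate.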

[7] = Cytotoxicity against human C4-2B cells incubated for 72 hrs by MTT assay; type: functional, cell-based; conditions: LNCaP C4-2B
Outline: (§3)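 MTT assay run across a panel of prostate cancer cell lines.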

LNCaP [8] = assay: Cytotoxicity against human LNCAP cells incubated for 72 hrs by MTT assay; type: functional, cell-based; outline: as §3
LNCaP [9] = assay: Induction of apoptosis in human LNCAP cells assessed as PARP cleavage activation incubated for 24 hrs by Western blotting; type: functional, cell-based
Outline: (§4)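 LNCaP cells in complete medium were exposed to DMSO or compound at 1, 2.5 and 5 μM for 24 h. Western blot measured AR, maspin, caspase-3 activation and PARP cleavage, with β-actin as loading control.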

LNCaP [10] = assay: Induction of apoptosis in human LNCAP cells assessed as caspase-3 activation incubated for 24 hrs by Western blotting; type: functional, cell-based; outline: as §4
[11] = biological target: T1, Androgen receptor (Homo sapiens); assay: Antagonist activity at androgen receptor in human LNCaP cells assessed as increase in Maspin protein expression at 1 or 2.5 uM incubated for 24 hrs in presence of DHT by Western blot

SMILES: Cc1coc2c1C(=O)C(=O)c1c-2ccc2c1CCCC2(C)C [TANSHINONE IIA]
- Activity (PC-3 [1]): inactive
- Activity [2]: Active
- Activity (PC-3 [3]): inactive
- Activity (PC-3 [4]): Active
- Activity [5]: Active
- Activity [6]: Dose-dependent effect
- IC50 [7]: 400 nM
- IC50 (LNCaP [8]): 500 nM
- Activity (LNCaP [9]): Dose-dependent effect
- Activity (LNCaP [10]): Dose-dependent effect
- Activity [11]: Active

From ChEMBL document CHEMBL2163220 (J Med Chem, 2012)
